From ChEMBL document CHEMBL1154356, “1-Peptidyl-2-arachidonoyl-3-stearoyl-sn-glyceride: an immunologically active lipopeptide from goat serum (Capra hircus) is an endogenous damage-associated molecular pattern” (J Nat Prod, 2009)
Active and inactive are the calls of the source. The rule behind the calls is not given here. Where a SMILES comes first, the peptide text is derived from it. The star is where a group is joined. X1 = CCCCC/C=C\C/C=C\C/C=C\C/C=C\CCCC(=O)O[C@@H](COC(=O)CCCCCCCCCCCCCCCCC)CO*

Experiments:
Fibroblast [1] = experiment: Immunomodulatory effect in human fibroblasts assessed as induction of MCP1 mRNA expression at 3 ng/ml after 24 hrs by SYBR Green PCR relative to beta-actin control; format: functional
Procedure, shortened: (§1)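 Normal primary human fibroblasts were grown in DMEM with 10% FBS and 1× penicillin/streptomycin at 37 °C and 5% CO2. Cells were treated for 24 h with synthetic compound or with purified natural material diluted 1:100. Total RNA was extracted, and 2.0 µg was reverse-transcribed for transcript quantitation. Expression was normalised to β-actin.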

Fibroblast [2] = experiment: Induction of IL33 expression in human fibroblasts at 12.5 ng/ml after 24 hrs by SYBR Green PCR relative to untreated control; format: functional, cell-based
Fibroblast [3] = experiment: Induction of IL8 expression in human fibroblasts at 12.5 ng/ml after 24 hrs by SYBR Green PCR relative to untreated control; format: functional, cell-based
Fibroblast [4] = experiment: Immunomodulatory effect in human fibroblasts assessed as induction of MIP-1alpha mRNA expression at 1:100 dilution after 24 hrs by SYBR Green PCR relative to beta-actin control; format: functional; procedure, shortened: as §1
Fibroblast [5] = experiment: Induction of IL8 secretion in human fibroblasts after 24 hrs by ELISA relative to untreated control; format: functional
Procedure, shortened: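 Primary human fibroblasts were cultured in complete DMEM with synthetic compound across a dose range that included 0.3–3 ng/mL, for 24 h. Supernatants were stored at -80 °C. IL-8 was measured by sandwich ELISA: plates coated with anti-human IL-8 overnight at 4 °C, blocked 60 min at room temperature, sample 2 h, detection antibody 30 min, avidin-HRP 30 min, then TMB substrate.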

Fibroblast [6] = experiment: Immunomodulatory effect in human fibroblasts assessed as induction of IL6 mRNA expression at 5 ng/ml after 24 hrs by SYBR Green PCR relative to beta-actin control; format: functional; procedure, shortened: as §1
Fibroblast [7] = experiment: Induction of IL18 expression in human fibroblasts at 12.5 ng/ml after 24 hrs by SYBR Green PCR relative to untreated control; format: functional
Fibroblast [8] = experiment: Immunomodulatory effect in human fibroblasts assessed as induction of IL6 mRNA expression at 1:100 dilution after 24 hrs by SYBR Green PCR relative to beta-actin control; format: functional; procedure, shortened: as §1
Fibroblast [9] = experiment: Induction of IL1-beta expression in human fibroblasts at 12.5 ng/ml after 24 hrs by SYBR Green PCR relative to untreated control; format: functional, cell-based
Fibroblast [10] = experiment: Immunomodulatory effect in human fibroblasts assessed as induction of MCP1 mRNA expression at 1:100 dilution after 24 hrs by SYBR Green PCR relative to beta-actin control; format: functional; procedure, shortened: as §1
Fibroblast [11] = experiment: Immunomodulatory effect in human fibroblasts assessed as induction of IL8 mRNA expression at 3 ng/ml after 24 hrs by SYBR Green PCR relative to untreated control; format: functional; procedure, shortened: as §1
[12] = Toxicity in human fibroblasts assessed as decrease in IL8 mRNA expression after 24 hrs by SYBR Green PCR relative to untreated control; format: cell-based; details: fibroblast; procedure, shortened: as §1
Fibroblast [13] = experiment: Induction of IL6 expression in human fibroblasts at 12.5 ng/ml after 24 hrs by SYBR Green PCR relative to untreated control; format: functional, cell-based
Fibroblast [14] = experiment: Immunomodulatory effect in human fibroblasts assessed as induction of MIP-1alpha mRNA expression at 3 ng/ml after 24 hrs by SYBR Green PCR relative to beta-actin control; format: functional; procedure, shortened: as §1

CCCCC/C=C\C/C=C\C/C=C\C/C=C\CCCC(=O)O[C@@H](COC(=O)CCCCCCCCCCCCCCCCC)COC(=O)[C@@H](NC(=O)CNC(=O)[C@@H](NC(=O)[C@H](CS)NC(=O)[C@H](CC(=O)O)NC(=O)[C@H](CCCCN)NC(=O)[C@H](CCC(N)=O)NC(=O)[C@H](CCC(=O)O)NC(=O)[C@H](CCCCN)NC(=O)[C@H](CO)NC(=O)[C@@H](NC(=O)[C@H](Cc1ccc(O)cc1)NC(=O)CNC(=O)[C@H](CCCCN)NC(=O)[C@H](CC(=O)O)NC(=O)[C@H](Cc1ccc(O)cc1)NC(=O)[C@H](CC(C)C)NC(=O)[C@H](C)NC(C)=O)[C@@H](C)O)C(C)C)[C@@H](C)CC (Ac-ALYDKGYTSKEQKDCVGI-X1)
fold change (FC) (Fibroblast [1]): 3 | Activity (Fibroblast [2]): Active | Activity (Fibroblast [3]): inactive | Activity (Fibroblast [4]): 15% | Activity (Fibroblast [5]): Dose-dependent effect | EC99 (Fibroblast [5]): 0.003 µg/mL | Activity (Fibroblast [6]): 20% | Activity (Fibroblast [7]): 20% | Activity (Fibroblast [8]): 40% | Activity (Fibroblast [9]): inactive | fold change (FC) (Fibroblast [10]): 3 | fold change (FC) (Fibroblast [11]): 5 | Activity [12]: Dose-dependent effect | Activity (Fibroblast [13]): inactive | Activity (Fibroblast [14]): 15%
